# Results from different studies.
# Protocols differ between the studies behind these lines.
# Read-out: cell growth or viability
SMILES,cell line,test,setting,IC50
Nc1nc2[nH]cc(CCc3ccc(C(=O)N[C@@H](CCC(=O)O)C(=O)O)cc3)c2c(=O)[nH]1,MB002,,7 days,0.0635 µM
Cn1c(-c2nnc(NC(=O)c3cc4c([nH]c5ccccc54)c(-c4ccccc4)n3)s2)cc2ccccc21,BT-474,MTT,72 h,17.6 µM
CON(C)C(=O)N1N=C(c2cc(F)ccc2F)S[C@@]1(CCCN)c1ccccc1,MB002,,7 days,0.000967 µM
COc1cc(Nc2nccc(-c3cnn4nc(OC)ccc34)n2)cc(C(F)(F)F)c1,SW948,ATP luminescence,,3 µM
COc1cc(-c2nc(C(=O)Nc3nnc(-c4cc5ccccc5n4C)s3)cc3c2[nH]c2ccccc23)cc(OC)c1OC,BT-474,MTT,72 h,9.15 µM
CC(=NN=C1SC(C)C(=O)N1C)c1c(O)c2ccccc2oc1=O (centres unmarked),human Skin fibroblast,MTT,48 h,> 100 µM
CCn1c(-c2nnc(NC(=O)c3cc4c([nH]c5ccccc54)c(-c4cc(OC)c(OC)c(OC)c4)n3)s2)cc2ccccc21,BT-474,MTT,72 h,19.5 µM
O=C(NCc1ccc(CO)cc1)c1c[nH]c2ccc(Cl)cc12,SK-N-BE,MTT,,15 µM
O=C(N/N=C/c1c(O)ccc2ccccc12)c1cc(-c2ccc3ccccc3c2)n[nH]1,WM278,MTS,24 h,29 µM
COc1cccc2c1C(=O)c1c(O)c3c(c(O)c1C2=O)C[C@@](O)(C(=O)CO)C[C@@H]3O[C@H]1C[C@H](N)[C@H](O)[C@H](C)O1,MB002,,7 days,0.0645 µM
CC(=NN=c1[nH]c(C)c(N=Nc2ccc(C)cc2)s1)c1c(O)c2ccccc2oc1=O,human Skin fibroblast,MTT,48 h,> 100 µM
CN(C)c1ccc2cc(C(=O)N[C@@H](CCCNC(=N)CCl)C(=O)NCc3ccccc3)ccc2c1,S-180,,48 h,8.4 µM
COc1ccc2c(c1)NC(=O)CN2c1nc(C)nc2c1CCC2,A375/TxR,MTS,drug-resistant strain,0.0011 µM
Cc1cc(-c2nc(C(=O)Nc3cc4oc(N5CCOCC5)nc4nc3N3CC[C@@H](O)C3)co2)ccn1,B16-F10,,5 days,0.55 µM
CNC(=S)NN=C(C)c1c(O)c2ccccc2oc1=O,human Skin fibroblast,MTT,48 h,> 100 µM
COc1cccc2c1C(=O)c1c(O)c3c(c(O)c1C2=O)C[C@@](O)(C(=O)CO)C[C@@H]3O[C@H]1C[C@H](N)[C@H](O)[C@H](C)O1,human Skin fibroblast,MTT,48 h,0.16 µM
CC(=NN=C1NC(=O)C(C)S1)c1c(O)c2ccccc2oc1=O (centres unmarked),human Skin fibroblast,MTT,48 h,> 100 µM
CC(=O)O[C@H]1C(=O)[C@@]2(C)[C@H]([C@H](OC(=O)c3ccccc3)[C@]3(O)C[C@H](OC(=O)[C@H](O)[C@@H](NC(=O)c4ccccc4)c4ccccc4)C(C)=C1C3(C)C)[C@]1(OC(C)=O)CO[C@@H]1C[C@@H]2O,KB 3-1,MTT,,0.00772 µM
CC(C)C[C@H](NC(=O)[C@H](Cc1ccccc1)NC(=O)c1cnccn1)B(O)O,SK-LU-1,ATP luminescence,,0.01 µM
CC[C@H](C)[C@@H]([C@@H](CC(=O)N1CCC[C@H]1[C@H](OC)[C@@H](C)C(=O)N[C@@H](Cc1ccccc1)C(=O)O)OC)N(C)C(=O)[C@@H](NC(=O)[C@@H](NC)C(C)C)C(C)C,M21,MTT,72 h,> 1 µM
CS(=O)(=O)c1ccc(C(=O)Nc2ccc(Cl)c(-c3ccccn3)c2)c(Cl)c1,HD-MB03,,7 days,> 10 µM
O=C(Nc1nnc(-c2cc3ccccc3[nH]2)s1)c1cc2c([nH]c3ccccc32)c(-c2ccccc2)n1,BT-474,MTT,72 h,5.68 µM
CC(=NN=C1SCC(=O)N1C)c1c(O)c2ccccc2oc1=O,human Skin fibroblast,MTT,48 h,> 100 µM
COc1ccc(COc2cc3oc(=O)c4cc(C(C)O)ccc4c3cc2OC)cc1 (centres unmarked),MB002,,7 days,> 10 µM
Oc1ccc(Nc2nc(-c3ccc(Cl)cc3)cs2)cc1,WM278,MTS,24 h,20 µM
O=C(Nc1cccc(CO)c1)c1c[nH]c2ccc(Cl)cc12,SK-N-BE,MTT,,19 µM
COc1cccc2c1C(=O)c1c(O)c3c(c(O)c1C2=O)C[C@@](O)(C(=O)CO)C[C@@H]3O[C@H]1C[C@H](N)[C@H](O)[C@H](C)O1,BT-474,MTT,48 h,0.8 µg/mL
CC(C)c1cc(-c2n[nH]c(=O)n2-c2ccc3c(ccn3C)c2)c(O)cc1O,BT-474,imaging,24 h,0.412 µM
CCn1c(-c2nnc(NC(=O)c3cc4c([nH]c5ccccc54)c(-c4ccc(OC)cc4)n3)s2)cc2ccccc21,BT-474,MTT,72 h,20.1 µM
CCn1c(C)csc1=NN=C(C)c1c(O)c2ccccc2oc1=O,human Skin fibroblast,MTT,48 h,> 100 µM
Cc1nc(Nc2ncc(C(=O)Nc3c(C)cccc3Cl)s2)cc(N2CCN(CCO)CC2)n1,MB002,,7 days,2.65 µM
CCn1c(C)c(C(C)=O)sc1=NN=C(C)c1c(O)c2ccccc2oc1=O,human Skin fibroblast,MTT,48 h,> 100 µM
CC1(C)[C@@H](O)CC[C@]2(C)[C@H]3C(=O)C=C4[C@@H]5C[C@@](C)(C(=O)O)CC[C@]5(C)CC[C@@]4(C)[C@]3(C)CC[C@@H]12,human Skin fibroblast,MTT,48 h,48.2 µM
CCOC(=O)c1sc(=NN=C(C)c2c(O)c3ccccc3oc2=O)n(C)c1C,human Skin fibroblast,MTT,48 h,> 100 µM
C[C@]1(c2nc3c(C(N)=O)cccc3[nH]2)CCCN1,HD-MB03,,7 days,> 10 µM
CCn1c(-c2nnc(NC(=O)c3cc4c([nH]c5ccccc54)c(-c4ccc(C)cc4)n3)s2)cc2ccccc21,BT-474,MTT,72 h,19.5 µM
Cn1cnc2c(F)c(Nc3ccc(Br)cc3Cl)c(C(=O)NOCCO)cc21,MB002,,7 days,> 10 µM
CNc1ncc2cc(-c3ccc(-c4cccc(C)n4)cc3Cl)c(=O)n(C[C@H]3OC[C@H](N)CO3)c2n1,CFPAC-1,MTT,24 h,23.9 µM
